{"data": "Published values from different studies", "OTUD6B": "Deubiquitinase OTUD6B (OTUD6B, Homo sapiens, UniProt Q8N6M0)", "TACR3": "Neuromedin-K receptor (TACR3, Homo sapiens, UniProt P29371)", "MAP4K3": "Mitogen-activated protein kinase kinase kinase kinase 3 (MAP4K3, Homo sapiens, UniProt Q8IVH8)", "ADORA1": "Adenosine receptor A1 (ADORA1, Homo sapiens, UniProt P30542)", "note": "Lines come from different studies, so protocols differ."}
{"Compound": "CCOC(=O)c1ccc(OC(=O)CCCCCNC(=N)N)cc1", "target": "OTUD6B", "test": "enzyme activity, inhibitor", "setting": "10 µM", "inhibition [%]": 3}
{"Compound": "c1ccc(C(NCCNC(c2ccccc2)c2ccccc2)c2ccccc2)cc1", "target": "TACR3", "test": "cell-free assay", "setting": "10 µM", "inhibition [%]": 61}
{"Compound": "Cn1cc(-c2cc(F)cc(N3CCn4c(cc5c4CCCC5)C3=O)c2CO)cc(Nc2ccc(N3CCN(C4COC4)CC3)cn2)c1=O", "target": "Inhibitor of nuclear factor kappa-B kinase subunit alpha (CHUK, Homo sapiens, UniProt O15111)", "test": "enzyme activity, inhibitor", "setting": "0.1 µM", "inhibition [%]": 14}
{"Compound": "C#Cc1n[nH]c2c(-c3cn([C@@H](C)c4ccccc4)c(=O)[nH]c3=O)cc(F)cc12", "target": "MAP4K3", "test": "enzyme activity, inhibitor", "setting": "0.1 µM", "inhibition [%]": -1.9}
{"Compound": "O[C@H]1[C@H](n2cnc3c(NC(C4CCCCC4)C4CCCCC4)nc(Cl)nc32)[C@H]2C[C@@]2(CF)[C@H]1O", "target": "ADORA1", "test": "ligand displacement, radioligand", "setting": "10 µM", "inhibition [%]": 47}
{"Compound": "C[C@H](C(=O)N[C@H]1COc2ccccc2[C@@H]1S(C)(=O)=O)c1ccc(F)cc1", "target": "TACR3", "test": "cell-free assay", "setting": "10 µM", "inhibition [%]": -11}
{"Compound": "C#Cc1n[nH]c2c(-c3cn([C@@H](C)c4ccccn4)c(=O)[nH]c3=O)cc(F)cc12", "target": "MAP4K3", "test": "enzyme activity, inhibitor", "setting": "0.1 µM", "inhibition [%]": -2.5}
{"Compound": "CN(CCN1CCC(OC(=O)Nc2ccccc2-c2ccccc2)CC1)C(=O)c1ccc(CN2CCC(C(N)=O)CC2)cc1", "target": "TACR3", "test": "ligand displacement, radioligand", "setting": "1 µM", "inhibition [%]": 1}
{"Compound": "COc1cc(Nc2ncc(F)c(Nc3ccc4c(n3)NC(=O)C(C)(C)O4)n2)cc(OC)c1OC", "target": "MAP4K3", "test": "binding, competition with immobilised ligand", "setting": "10 µM", "inhibition [%]": 52}
{"Compound": "OC[C@@]12C[C@@H]1[C@@H](n1cnc3c(NC(C4CCCC4)C4CCCC4)nc(Cl)cc31)[C@H](O)[C@@H]2O", "target": "ADORA1", "test": "ligand displacement, radioligand", "setting": "10 µM", "inhibition [%]": 11}
{"Compound": "CNC(=O)[C@H](Cc1ccccc1)NC(=O)[C@H](CC(C)C)[C@H](CSc1cccs1)C(=O)NO", "target": "Matrilysin (MMP7, Homo sapiens, UniProt P09237)", "test": "enzyme activity, inhibitor", "setting": "10 nM", "inhibition [%]": 94}
{"Compound": "CCOC(=O)[C@@]12C[C@@H]1[C@@H](n1cnc3c(NC(C4CCCC4)C4CCCC4)nc(Cl)nc31)[C@H](O)[C@@H]2O", "target": "ADORA1", "test": "ligand displacement, radioligand", "setting": "10 µM", "inhibition [%]": 55}
{"Compound": "N=C(N)c1ccc2cc(OC(=O)c3ccc(N=C(N)N)cc3)ccc2c1", "target": "OTUD6B", "test": "enzyme activity, inhibitor", "setting": "10 µM", "inhibition [%]": 9}
{"Compound": "COCCN(CCOC)C(=O)[C@@]12C[C@@H]1[C@@H](n1cnc3c(NC(C4CC4)C4CC4)nc(Cl)nc31)[C@H](O)[C@@H]2O", "target": "ADORA1", "test": "ligand displacement, radioligand", "setting": "10 µM", "inhibition [%]": 34}
{"Compound": "CN(C)C(=O)COC(=O)Cc1ccc(OC(=O)c2ccc(NC(=N)N)cc2)cc1", "target": "OTUD6B", "test": "enzyme activity, inhibitor", "setting": "10 µM", "inhibition [%]": 1}
